Assay results taken from ChEMBL document CHEMBL3856186, “Partial Activation and Inhibition of TRPV1 Channels by Evodiamine and Rutaecarpine, Two Major Components of the Fruits of Evodia rutaecarpa” (J Nat Prod, 2016).
Active and inactive are the calls of the source. No cut-off for these calls is given here.

Assays:
Assay type in all cases: cell-based
[1] = biological target: Transient receptor potential cation channel subfamily V member 1 (Rattus norvegicus, UniProt O35433); assay: Agonist activity at rat TRPV1 channel expressed in HEK293 cells assessed as induction of channel current at -60 mV holding potential by whole-cell patch-clamp method
Sequence of Transient receptor potential cation channel subfamily V member 1 (O35433 whole entry): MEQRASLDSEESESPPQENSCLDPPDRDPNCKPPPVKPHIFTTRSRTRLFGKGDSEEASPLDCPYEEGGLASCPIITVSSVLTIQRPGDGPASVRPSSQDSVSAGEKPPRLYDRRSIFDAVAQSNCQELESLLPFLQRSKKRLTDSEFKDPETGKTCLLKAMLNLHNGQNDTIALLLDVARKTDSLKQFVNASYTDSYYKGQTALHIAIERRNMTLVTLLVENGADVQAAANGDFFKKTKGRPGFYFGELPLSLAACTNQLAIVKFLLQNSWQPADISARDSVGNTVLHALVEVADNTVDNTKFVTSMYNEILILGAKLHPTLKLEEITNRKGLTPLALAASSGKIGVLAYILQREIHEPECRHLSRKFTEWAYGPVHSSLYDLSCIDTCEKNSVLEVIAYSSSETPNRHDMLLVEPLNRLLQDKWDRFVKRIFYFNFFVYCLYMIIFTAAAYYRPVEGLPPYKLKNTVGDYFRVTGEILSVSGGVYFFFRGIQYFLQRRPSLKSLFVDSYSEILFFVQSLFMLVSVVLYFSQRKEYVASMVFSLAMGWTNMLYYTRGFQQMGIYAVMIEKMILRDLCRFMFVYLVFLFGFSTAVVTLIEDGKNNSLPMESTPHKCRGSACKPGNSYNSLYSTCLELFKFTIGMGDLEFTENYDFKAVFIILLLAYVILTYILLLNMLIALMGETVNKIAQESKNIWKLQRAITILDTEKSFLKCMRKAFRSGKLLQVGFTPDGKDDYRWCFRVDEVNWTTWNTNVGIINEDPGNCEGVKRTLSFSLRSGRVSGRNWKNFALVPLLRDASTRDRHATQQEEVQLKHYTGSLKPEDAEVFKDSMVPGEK
Procedure, shortened: (§1)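 Rat TRPV1 cDNA and an EGFP reporter were cotransfected into HEK293 cells, with recording 1 day later. Whole-cell voltage clamp was run at room temperature (~25 °C) in standard bath (2 mM CaCl2, pH 7.4) with a KCl/MgATP/EGTA pipette solution. Steps from −100 to +100 mV (100 ms) gave I–V curves. Agonist was applied until desensitization, and peak current was scored. EC50 came from a sigmoidal fit.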

[2] = biological target: Transient receptor potential cation channel subfamily V member 1 (Rattus norvegicus) (UniProt O35433); assay: Agonist activity at rat TRPV1 channel expressed in HEK293 cells assessed as reversal potential at 50 uM and -60 mV holding potential by whole-cell patch-clamp method; procedure, shortened: as §1
Sequence of Transient receptor potential cation channel subfamily V member 1 (Rattus norvegicus) (O35433 whole entry): as above

[3] = biological target: Transient receptor potential cation channel subfamily V member 1 (Rattus norvegicus) (UniProt O35433); assay: Partial antagonist activity at rat TRPV1 expressed in HEK293 cells assessed as inhibition of proton-induced channel current at 2 uM at -60 mV holding potential co-treated with proton by whole-cell patch clamp method
Procedure, shortened: (§2)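 Proton-activated currents were recorded in rat TRPV1-expressing HEK293 cells held at −60 mV in whole-cell mode, with bath buffered to pH 6 with 10 mM MES, at ~25 °C. Peak current amplitude was the read-out.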

[4] = biological target: Transient receptor potential cation channel subfamily V member 1 (Rattus norvegicus) (UniProt O35433); assay: Partial antagonist activity at rat TRPV1 expressed in HEK293 cells assessed as inhibition of proton-induced channel current at 1 or 50 uM and -60 mV holding potential pretreated for 60 secs prior to proton-challenge by whole-cell patch clamp method (reference value: 185.1 +/- 38.6 pA/pF); procedure, shortened: as §2
[5] = biological target: Transient receptor potential cation channel subfamily V member 1 (Rattus norvegicus) (UniProt O35433); assay: Agonist activity at rat TRPV1 channel expressed in HEK293 cells assessed as outward rectifying current at 50 uM and -60 mV holding potential by whole-cell patch-clamp method; procedure, shortened: as §1
[6] = biological target: Transient receptor potential cation channel subfamily V member 1 (Rattus norvegicus) (UniProt O35433); assay: Agonist activity at rat TRPV1 channel expressed in HEK293 cells assessed as induction of inward current at 50 uM and -60 mV holding potential by whole-cell patch-clamp method; procedure, shortened: as §1
[7] = biological target: Transient receptor potential cation channel subfamily V member 1 (Rattus norvegicus) (UniProt O35433); assay: Agonist activity at rat TRPV1 channel expressed in HEK293 cells assessed as induction of maximum channel current at 50 uM at -60 mV holding potential by whole-cell patch-clamp method; procedure, shortened: as §1

Compound: O=c1c2ccccc2nc2n1CCc1c-2[nH]c2ccccc12 [RUTAECARPINE]
- EC50 [1]: 2060 nM
- Activity [2]: 0 mV
- Activity [3]: -200 pA/pF
- Activity [4]: -157 pA/pF
- Activity [5]: Active
- Activity [6]: Active
- Activity [7]: -55 pA/pF
